XiGFP reactiv: activators of X-chromosome reactivation in mouse fibroblasts; XiGFP mouse fibroblasts, % GFP-positive cells imaging, 3 d; cells co-treated with 5-aza-dC sensitizer; scaled so ellipticine positive control = 100%; activation, % at 7.58 µM; 0.055% of 360,000 active;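 active = mean normalized replicate activation at least 10% and every replicate at or above 10%; inconclusive = only one of the two criteria met; inactive = mean below 10% and not all replicates reach 10%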
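System: SV40-immortalized XiGFP fibroblast cells, line 68-5-11 / Incubation: 3-day compound exposure, then 15 min fixation at room temperature / Compound: single concentration per compound, delivered by pin transfer / Buffer or medium: DMEM plus 5-aza-dC sensitizer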
E-sel inducer: induces E-selectin expression in human endothelial cells | HUVEC E-selectin immunofluorescence imaging; normalized: neutral wells 0, TNF-alpha wells 100 | activation, % at 7.58 µM | 0.37% of 260,000 active | AID 686992;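 active = mean E-selectin-positive cell signal at least 10% of the positive control, reached in at least 60% of replicates, without over 20% cell loss; inconclusive = no rule given, readout overlaps actives, possibly toxicity-flagged; inactive = the rest, including those meeting only one limit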
Target sequence (P16581 whole entry, looked up): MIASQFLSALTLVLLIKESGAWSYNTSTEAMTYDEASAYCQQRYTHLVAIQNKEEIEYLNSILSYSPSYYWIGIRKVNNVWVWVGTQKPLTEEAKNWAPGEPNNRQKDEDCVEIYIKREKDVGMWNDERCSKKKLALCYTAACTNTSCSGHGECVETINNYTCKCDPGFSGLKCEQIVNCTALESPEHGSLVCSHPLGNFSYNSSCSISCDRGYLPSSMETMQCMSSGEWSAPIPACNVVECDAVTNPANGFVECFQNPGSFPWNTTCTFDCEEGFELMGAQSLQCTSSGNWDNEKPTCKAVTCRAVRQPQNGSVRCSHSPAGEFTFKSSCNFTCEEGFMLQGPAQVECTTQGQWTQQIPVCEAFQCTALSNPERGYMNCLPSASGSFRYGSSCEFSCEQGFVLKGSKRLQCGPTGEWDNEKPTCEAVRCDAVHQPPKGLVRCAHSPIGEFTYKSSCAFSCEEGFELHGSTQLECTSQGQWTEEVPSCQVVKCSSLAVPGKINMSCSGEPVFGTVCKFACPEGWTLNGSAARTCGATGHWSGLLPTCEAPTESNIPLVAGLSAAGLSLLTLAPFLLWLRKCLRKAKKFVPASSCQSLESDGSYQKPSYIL
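assay system = HUVEC, human umbilical vein endothelial cells | input = 3,000 HUVEC seeded per well | medium = EGM-2 growth medium on 0.1% gelatin-coated wells | dosing = one compound dose added by pin transfer | signal = immunofluorescence imaging | read-out basis = % PE-positive cells | control set = TNF-alpha, DMSO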
DENV2 CPE: protects cells from dengue virus 2 cytopathic effect; CPE inhibition, % at 9.99 µM; AID 651640; 1.7% of 350,000 active; DENV2-infected cells, cytopathic effect rescue, plate reader; in the data active = CPE inhibition above about 20%, passing the limit was not always enough; inconclusive = no clear call, values can overlap the other calls; tested in BHK-21 cells
S100A4 MyoIIA: inhibitors of human S100A4 binding to myosin IIA peptide; inhibition, % at 10.7 µM; AID 652163; S100A4/TAMRA-MyoIIA peptide fluorescence polarization; P26447; 0.14% of 360,000 active;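 active = mean inhibition of at least 70% across replicates, with every replicate also reaching that level; inconclusive = mean inhibition reaches 70% but some replicates fall short; inactive = mean inhibition below 70%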
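Material: S100A4 monomer protein / Buffer or medium: 50 mM HEPES pH 7.2, 10 mM CaCl2, 100 mM KCl / Times: 5 min incubation before reading / Benchmarks: neutral control DMSO, positive control TFP / Reagent: labelled myosin peptide probe, 5 nM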
A number is an active result. A selection: hits, their analogues and other compounds. The true share with any hit is near 2%.

CCCCOc1ccc(C(=O)NCCOc2cccc(OC)c2)cc1 was read as XiGFP reactiv inactive, DENV2 CPE 53 and S100A4 MyoIIA inactive.
Screening c1ccc(NC2=NCCN2CC2CCC2)cc1 returned XiGFP reactiv inactive, E-sel inducer inactive, DENV2 CPE inactive and S100A4 MyoIIA inactive.
For Cc1ccc(S(=O)(=O)c2nc(S(C)(=O)=O)sc2N2CCC(C)CC2)cc1 the results were XiGFP reactiv inactive, DENV2 CPE inactive and S100A4 MyoIIA inactive.
CNC[C@@H]1Oc2c(NS(=O)(=O)c3ccc(F)cc3)cccc2C(=O)N([C@H](C)CO)C[C@H]1C was read as XiGFP reactiv inactive, DENV2 CPE 21.2 and S100A4 MyoIIA inconclusive.
`CCC(=O)N1CC[C@@H]2[C@H]1c1cc(-c3cccc(F)c3)ccc1N(C)[C@H]2CO` gave XiGFP reactiv inactive and E-sel inducer inactive.
`C[C@H]1CN([C@@H](C)CO)C(=O)c2cc(NS(=O)(=O)c3ccccc3)ccc2O[C@H]1CN(C)S(=O)(=O)c1cn(C)cn1` gave XiGFP reactiv inactive, E-sel inducer inactive, DENV2 CPE inactive and S100A4 MyoIIA inactive.
`COC(=O)C(Cc1csc2ccc(Cl)cc12)NC(=O)c1ccc(Cl)cc1` (stereo not drawn) gave XiGFP reactiv inactive, E-sel inducer inactive, DENV2 CPE 96 and S100A4 MyoIIA inactive.
Cc1ccc2sc(N3CCN(CCNC(=O)c4ccco4)CC3)nc2c1C was read as XiGFP reactiv inactive, E-sel inducer inactive, DENV2 CPE inactive and S100A4 MyoIIA inactive.
COc1ccc2c(c1)[C@H]1[C@H](CO2)[C@H](c2ccccc2)[C@]2(C)C(=O)Nc3ccc(Cl)cc3C(=O)N12 was read as XiGFP reactiv inactive, E-sel inducer inactive, DENV2 CPE 33 and S100A4 MyoIIA inactive.
Screening C[C@H](O)C#Cc1ccc2c(c1)O[C@H](CN(C)CC1CCCCC1)[C@H](C)CN([C@H](C)CO)S2(=O)=O returned XiGFP reactiv inactive, E-sel inducer inactive, DENV2 CPE inactive and S100A4 MyoIIA inactive.
O=C(CSc1nnc(CNC(=O)c2ccccc2)o1)Nc1ccc2c(c1)OCCO2 was read as XiGFP reactiv inactive, E-sel inducer inactive, DENV2 CPE inconclusive and S100A4 MyoIIA inactive.
`Cc1ccc(S(=O)(=O)N(C)C[C@H]2Oc3ccc(NC(=O)c4ccncc4)cc3C(=O)N([C@H](C)CO)C[C@@H]2C)cc1` gave XiGFP reactiv inactive, E-sel inducer inactive, DENV2 CPE inconclusive and S100A4 MyoIIA inactive.
O=C(N[C@H]1CC[C@H](CCNS(=O)(=O)c2ccc(Cl)cc2)O[C@H]1CO)c1cccc(F)c1 was read as XiGFP reactiv inactive, E-sel inducer inactive, DENV2 CPE 55 and S100A4 MyoIIA inactive.
`CN(C)CC#Cc1ccc([C@H]2[C@H](CO)N3CCCCN(C(=O)c4ccc5c(c4)OCO5)C[C@@H]23)cc1` gave XiGFP reactiv inactive, E-sel inducer inactive, DENV2 CPE inconclusive and S100A4 MyoIIA inactive.
`C[C@@H]1CN([C@@H](C)CO)C(=O)Cc2cc(NS(C)(=O)=O)ccc2O[C@H]1CN(C)Cc1ccc(Oc2ccccc2)cc1` gave XiGFP reactiv inactive, E-sel inducer inactive, DENV2 CPE 30 and S100A4 MyoIIA inactive.
Screening Cc1cc2c(cc1S(=O)(=O)N1CCN(c3cccc(C)c3C)CC1)OCCN2C returned XiGFP reactiv inactive, DENV2 CPE inactive and S100A4 MyoIIA 153.
O=C1NC(Cc2ccc(O)cc2)c2nc3ccccc3c(=O)n2-c2ccccc21 (stereo not drawn) was read as XiGFP reactiv inactive, E-sel inducer inactive, DENV2 CPE 39 and S100A4 MyoIIA inactive.
Screening C[C@@H]1CCCCO[C@H](CN(C)S(=O)(=O)c2cccs2)[C@H](C)CN([C@@H](C)CO)C(=O)c2cc(NS(=O)(=O)c3ccc(Cl)cc3)ccc2O1 returned XiGFP reactiv inactive, DENV2 CPE 31 and S100A4 MyoIIA inactive.
Screening Cc1ccc2nc(SCC(=O)NCc3ccco3)nc(=O)n2c1 returned XiGFP reactiv inactive, E-sel inducer inactive, DENV2 CPE inactive and S100A4 MyoIIA inactive.
CO[C@H]1CN(C)C(=O)c2ccc(NC(=O)CC(F)(F)F)cc2OC[C@@H](C)N(C(=O)c2ccccc2F)C[C@H]1C was read as XiGFP reactiv inactive, E-sel inducer inactive, DENV2 CPE 62 and S100A4 MyoIIA inactive.
Screening CC(C)NC(=O)N1[C@@H]2c3cccc(=O)n3C[C@@H]2[C@@H](CO)[C@@H]1C(=O)N1CCC(Cc2ccccc2)CC1 returned XiGFP reactiv inactive, E-sel inducer inactive, DENV2 CPE inactive and S100A4 MyoIIA inactive.
For O=C(Nc1ccc(S(=O)(=O)Nc2ncccn2)cc1)c1cc([N+](=O)[O-])ccc1Cl the results were XiGFP reactiv inactive, DENV2 CPE inactive and S100A4 MyoIIA inactive.
Screening CN(C)CC/C=C1/c2ccccc2COc2ccc(CC(=O)O)cc21 returned XiGFP reactiv inactive, E-sel inducer inactive, DENV2 CPE inactive and S100A4 MyoIIA 166.
For COc1ccccc1C(=O)Nc1ccnn1C1CCN(C(=O)c2cnsn2)CC1 the results were XiGFP reactiv inactive, E-sel inducer inactive, DENV2 CPE inconclusive and S100A4 MyoIIA inactive.
Screening COc1ccc2c3c(n(C)c2c1)[C@H](CO)N(C(=O)c1ccccn1)CC31CN(C(=O)c2ccccn2)C1 returned XiGFP reactiv inactive, E-sel inducer inactive, DENV2 CPE inactive and S100A4 MyoIIA inactive.
CCc1nnc(NC(=O)c2cccnc2SC)s1 was read as XiGFP reactiv inactive, E-sel inducer inactive, DENV2 CPE inactive and S100A4 MyoIIA inactive.
`O=C1Nc2ccc3c(c2C1=Cc1cc2c(cc1Br)OCO2)OCO3` gave XiGFP reactiv inactive, E-sel inducer inactive, DENV2 CPE inactive and S100A4 MyoIIA inactive.
CO/N=C/C(C#N)=C/c1ccc(OC)c(OC)c1 was read as XiGFP reactiv inactive, DENV2 CPE inactive and S100A4 MyoIIA inactive.
Screening Cc1cccc(C)c1NC(=O)C1C(c2ccc3c(c2)OCO3)=Nc2ccccc2N1C(=O)c1ccccn1 (stereo not drawn) returned XiGFP reactiv inactive, E-sel inducer 119, DENV2 CPE inactive and S100A4 MyoIIA inactive.
`COCCNC(=O)c1cc(-c2ccccc2)nn1CC1CC(c2cccc([N+](=O)[O-])c2)=NO1` (stereo not drawn) gave XiGFP reactiv inactive and E-sel inducer inactive.
Screening C[C@H](CO)N1C[C@H](C)[C@H](CN(C)S(=O)(=O)c2ccc(Cl)cc2)Oc2ccc(NS(=O)(=O)c3ccc(F)cc3)cc2CC1=O returned XiGFP reactiv inactive, E-sel inducer 92 and DENV2 CPE inactive.
O=C(NC1CCCC1)N1CCCCN2[C@H](CO)[C@H](c3ccc(-c4cccnc4)cc3)[C@H]2C1 was read as XiGFP reactiv inactive, E-sel inducer inactive, DENV2 CPE inactive and S100A4 MyoIIA inactive.
`COc1ccc(CCNC(=O)Cn2nnc(C(=O)Nc3cccc(C)c3C)c2N)cc1OC` gave XiGFP reactiv inactive, DENV2 CPE inactive and S100A4 MyoIIA inactive.
For CC(=O)c1ccc(OCCCC(=O)NC2CCCc3ccccc32)cc1 (stereo not drawn) the results were XiGFP reactiv inactive, DENV2 CPE 22 and S100A4 MyoIIA inactive.
